# From PubChem BioAssay AID504383 (The Scripps Research Institute Molecular Screening Center, 2011)
# The campaign covered roughly 2,500 compounds. About 1,200 (48%) were called active. So high a share suggests a set chosen from earlier hits. The list shows a part of the results. A number with no mark means an inactive call.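 Rule for the calls: active = mean activation above the low control average plus 3 SD, as set in the primary screen (cut at about 12% in these data); inactive = the rest.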
# Target: Troponin I, cardiac muscle (Homo sapiens) + Troponin T, cardiac muscle (Homo sapiens) + Troponin C, slow skeletal and cardiac muscles (Homo sapiens) (UniProt P19429+P45379+P63316)
# Assay: calcium sensitizers of cardiac thin filaments – biochemical, IANBD-TnC fluorescence, triplicate, confirmation (AID 504383);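 note: 0% = DMSO at 0.472 mM calcium and 100% = DMSO at 2.9 mM calcium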
# Conditions: IANBD-labeled cardiac RTF, Ca2+ sensitivity fluorescence; at 7.2 µM; stronger effect = higher value; scaled from EC20 to saturating calcium; tested at EC20 calcium, 0.472 mM
# Procedure, shortened: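 material = labelled regulated thin filaments | probe or stimulus = Ca2+ 0.472 mM, EC20 level | dosing = single nominal compound dose of 7.2 µM | schedule = 15 min at 25 °C | signal = fluorescence intensity of labelled filaments | evaluation = fluorescence gain scaled between EC20 and EC100 calcium controls | benchmarks = low control EC20 calcium, high control EC100 calcium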
row,Structure (SMILES),activation
1,CCc1cccc2cc3c(N)c(C(=O)Nc4ccc(S(=O)(=O)N5CCCC5)cc4)sc3nc12,24.8% (active)
2,Cc1cc(/C=C2\SC(=S)N(Cc3ccco3)C2=O)c(C)n1-c1ccccc1,17.4% (active)
3,CCOc1ccc(N2C(=O)CC(SCc3nc4ccccc4[nH]3)C2=O)cc1 (configuration not stated),16.2% (active)
4,COc1ccccc1N=C1NC(=O)/C(=C/c2ccc(N(C)C)cc2)S1,10.9%
5,CN1CCN(c2ccc(-c3cccc(NC(=O)COc4ccccc4)c3)nn2)CC1,25% (active)
6,CC(=O)Nc1ccc2cc3ccc(NC(C)=O)cc3nc2c1,43% (active)
7,CCCc1cc(=O)oc2c3c(cc(OCC(=O)N[C@@H](CSC)C(=O)O)c12)OC(C)(C)CC3,42% (active)
8,c1ccc(Nc2nc3ccccc3n3cnnc23)cc1,10.4%
9,Oc1[nH]c(=S)sc1/C=C1\C(c2ccccc2)=Nc2ccccc21,10%
10,CCOc1ccccc1N1CCN(CC(=O)c2c(N)n(C)c(=O)n(C)c2=O)CC1,14.9% (active)
11,CC(C)/C=C1\CC/C(=C\c2ccc(N(C)C)cc2)C1=O,5.2%
12,COc1ccccc1CNC(=O)COC(=O)c1cccc(S(=O)(=O)N2CCOCC2)c1,6.73%
13,O=C(Nc1ccc(F)cc1)OCCN1CCN(Cc2ccccc2)CCC1=O,5.99%
14,CCN1/C(=C/c2ccc3cc(C)ccc3[n+]2CC)Sc2ccccc21,68.1% (active)
15,OCCN=C1CCCc2c1[nH]c1ccc(Cl)cc21,10.9%
16,CCOC(=O)C(C)(C)Sc1nc2c(cnn2-c2ccc(Cl)cc2)c(=O)[nH]1,185% (active)
17,O=C(N1CCOCC1)N1CCN(c2ccc(F)cc2)CC1,2.34%
18,O=C(C1=NN(c2ccccc2)C2C(=O)N(c3cccc(Cl)c3)C(=O)C12)c1ccccc1 (configuration not stated),35.7% (active)
19,CCOC(=O)c1c(-c2ccccc2Cl)csc1NC(=O)c1cc(S(=O)(=O)N2CCOCC2)ccc1C,12.7% (active)
20,CCOCCCNc1ccc(-c2ccccc2)nn1,8.24%
21,CC(C)NC(=S)N/N=C/c1sc(N2CCCCC2)nc1-c1cccs1,11.2%
22,C=COc1ccc(N2C(=O)c3ccccc3OC2C)cc1 (configuration not stated),32.1% (active)
23,O=C1S/C(=C\c2ccc(N3CCOCC3)o2)C(=O)N1Cc1c(F)cccc1Cl,788% (active)

row,Structure (SMILES),activation
1,COc1cc([N+](=O)[O-])ccc1NC(=O)COC(=O)c1n[nH]c2ccccc12,6.72%
2,COC(=O)N1CCN(S(=O)(=O)c2ccc(F)cc2)CC1,8.33%
3,CC(C)OC(=O)CC(=O)CSc1nc(-c2ccc(F)cc2)cc(-c2ccccc2)c1C#N,38.9% (active)
4,O=C(CN1C(=O)NC2(CCCCC2)C1=O)Nc1ccccc1Cl,12.1% (active)
5,CCCCNC(=O)Nc1nnc(-c2ccccc2)o1,10.1%
6,CC(C)(ONC(=O)Nc1ccccc1Cl)C(=O)O,833% (active)
7,CSc1nc2ccccc2n1CC(=O)Nc1c(C)cccc1C,12.7% (active)
8,O=C(c1ccccc1)N1CCN(CC#CC2(O)CCCCC2)CC1,8.87%
9,CCOC(=O)c1cc2c(s1)-c1ccccc1CC2,0.58%
10,COC(=O)c1c(-c2ccc(OC)c(OC)c2)csc1N,13% (active)
11,NC(=O)C1(NC(=O)[C@@H]2CC3(CC(c4cccc(NC(=O)[C@@H]5CCC(=O)N5)c4)=NO3)CN2C(=O)c2ccccc2)CC1 (some centres not stated),9.17%
12,CCCCCn1nc(-c2ccccc2)c2nc3ccccc3nc21,54.7% (active)
13,O=C1NCCN1c1ncc([N+](=O)[O-])s1,19.6% (active)
14,C#CCN1c2ccccc2Sc2cccnc21,13.6% (active)
15,Cc1cc(Cn2nc(C(=O)NCC3CC3)cc2-c2ccccc2)on1,6.6%
16,CCS(=O)(=O)N1Cc2ccccc2CC1C(=O)Nc1ccc(OC)cc1OC (configuration not stated),6.84%
17,C=C(C)c1sc(-c2ccc(Cl)cc2)nc1C,1.76%
18,COc1ccccc1C(=O)NNC(=O)CCCN1C(=O)/C(=C/c2cccs2)SC1=S,1.62%
19,Cc1ccccc1-n1c(=O)n(CCc2ccccc2)c(=O)c2[nH]cnc21,8.97%
20,O=C1CCN2C=Nc3cccc4ccc1c2c34,13.7% (active)
21,CCC(=O)N/C(=N/c1nc(C)cc(C)n1)Nc1ccccc1,7.51%
22,O=C1c2cccc3cc([N+](=O)[O-])cc(c23)C(=O)N1CCN1CCCC1,8.4%
23,COc1ccc(CNc2nn[nH]n2)cc1OC,18.4% (active)

row,Structure (SMILES),activation
1,COCCN(C(=S)Nc1cccc(OC)c1)C1CCN(C(C)=O)CC1,12.8% (active)
2,CSCC(O)Cn1ncc2ccccc2c1=O (configuration not stated),5.97%
3,Cc1ccc2c(C(=O)CN3CCC(C(N)=O)CC3)c(C)[nH]c2c1,16.3% (active)
4,CCN(CC)c1ccc(C=C2SC(=S)NC2=O)cc1,57.9% (active)
5,O=C(c1cc(-c2cccs2)nn1-c1ccccc1)N1CCN(S(=O)(=O)c2ccccc2)CC1,3.27%
6,CCN(CC)c1ccc2cc(C=O)c(=O)oc2c1,17% (active)
7,CC(=O)C1=C(C)N(CC2CC2)C(=O)N[C@H]1c1ccc(Br)cc1,102% (active)
8,COc1ccc(CNC(=O)c2cc3c(s2)CS(=O)C3)cc1 (configuration not stated),6.8%
9,CCOC(=O)COn1c(=O)c(-c2cc3ccccc3o2)[n+]([O-])c2ccccc21,2.03%
10,CCN(CC)C(=S)SCC(=O)c1c(C)[nH]c2ccccc12,27% (active)
11,CC(C)OC(=O)CN1C(=O)S/C(=C/c2ccc(N3CCCCC3)o2)C1=O,13% (active)
12,CN1C=CC2=C(C#N)C(N)C(C#N)(C#N)C(c3ccccc3)C2C1 (configuration not stated),4.16%
13,O=C(CC1CCCC1)N1CCN(S(=O)(=O)c2ccccc2)CC1,3.96%
14,Cc1ccc(NC(=O)O/N=C/c2ccc(F)cc2)cc1,8.78%
15,Cc1ncoc1C(=O)N1CCc2c([nH]c3ccccc23)C1C(C)(C)C (configuration not stated),2.53%
16,O=C(N/N=C/c1c(O)n(-c2ccc(Cl)cn2)c(=O)c2ccccc12)c1ccncc1,14.8% (active)
17,CS(=O)(=O)N(CC(=O)O)Cc1cccc(CN(CC(=O)O)S(C)(=O)=O)c1,9.58%
18,COc1cc(OC)c(OC)cc1/C=C1\Oc2cc(OCC(=O)N3Cc4ccccc4C[C@H]3C(=O)O)ccc2C1=O,7.71%
19,COC(=O)c1cc2c(C)c(C)c3ccccn3c-2c1C(=O)OC,5.27%
20,CCOC(=O)c1c(C)oc2c1c(C=NCCO)c(O)c1ccccc12,4.94%
21,CC[n+]1c(/C=C2\Sc3ccccc3N2C)ccc2cccc(C)c21,6.15%
22,CC(C)C(=O)c1cc2c(cc1NC(=O)c1ccccc1)OCCO2,3.91%
23,CCN(CC)c1ccc2cc(-c3nnc(-c4ccccc4)o3)c(=O)oc2c1,232% (active)

row,Structure (SMILES),activation
1,Cc1ccc(N2CN(Cc3cccnc3)CNC2=S)cc1,13.6% (active)
2,Cc1cc(NC(=O)/C(C#N)=C\c2ccc(-c3ccc(SC(F)F)cc3)o2)n(-c2ccccc2)n1,359% (active)
3,CC1(C)C([N+](=O)[O-])C(c2ccc(F)cc2)NC(c2ccc(F)cc2)C1[N+](=O)[O-] (configuration not stated),1.97%
4,COc1cc(/C=C2\CC/C(=C\c3ccc(OCCO)c(OC)c3)C2=O)ccc1OCCO,7.54%
5,C=C1C(=O)O[C@@]23[C@H]1CC[C@@H](C)[C@@H]2CC[C@@]1(C)O[C@@H]31,11.9% (active)
6,COc1cc(/C=C2\SC(=O)NC2=O)ccc1Oc1ccc([N+](=O)[O-])cn1,81% (active)
7,CC(=O)c1nnn(-c2nc(N3CCCC3)nc(N(c3ccccc3)c3ccccc3)n2)c1C,5.27%
8,O=C1C2C3C=CC(C4CC34)C2C(=O)N1/N=C/c1ccc(-c2ccc(F)cc2[N+](=O)[O-])o1 (configuration not stated),23.2% (active)
9,CCN(CC)c1nc2ccccc2nc1C(C#N)C(=O)NCCc1ccccc1 (configuration not stated),532% (active)
10,Cc1cc(C)c(/C=C2\C(=O)Nc3ccccc32)[nH]1,14.2% (active)
11,Cc1ccc(NC(=O)COC(=O)c2csc3c2CCC(C)C3)cc1S(=O)(=O)N1CCCCC1 (configuration not stated),3.56%
12,S=C(Nc1ccc(Cl)cc1)N(CCCN1CCOCC1)Cc1ccco1,11.2%
13,Cc1cc(Br)c2c(c1)C(O)(N1CCCCC1C)C(=O)N2 (configuration not stated),12.6% (active)
14,CCOc1cc2c(cc1/C=C/c1noc(C)c1[N+](=O)[O-])OC(C)C2 (configuration not stated),330% (active)
15,O=C1/C(=C/c2cccc(F)c2)Oc2cc(O)ccc21,5.33%
16,CCN1CCc2c(sc(NC(=O)c3ccc(S(=O)(=O)N(C)c4ccccc4)cc3)c2C(=O)NC)C1,10.6%
17,O=C1/C(=C/c2c[nH]c3ccccc23)CCC/C1=C\c1c[nH]c2ccccc12,7.19%
18,CSc1ccc(C2C(C(=O)c3ccco3)=C(O)C(=O)N2c2nnc(SC)s2)cc1 (configuration not stated),29.2% (active)
19,CC1=Nc2ccccc2/C1=C\c1nc(-c2ccc(F)cc2)oc1O,7.33%
20,CC(=O)c1cccc(-n2c(CCC(=O)O)ccc2-c2ccccc2)c1,7.99%
21,Cc1cn(COC/C=C/c2ccccc2)c(=O)[nH]c1=O,81.1% (active)
22,CC(NC(=O)COc1ccc(N(C)S(=O)(=O)c2ccccc2)cc1)c1ccccc1 (configuration not stated),8.81%
23,OCCN(CCO)c1nc(N2CCCCC2)c2nc(N(CCO)CCO)nc(N3CCCCC3)c2n1,7.69%
